Test results: ChEMBL document CHEMBL1649422, “Synthesis and molecular modeling of novel tetrahydro-β-carboline derivatives with phosphodiesterase 5 inhibitory and anticancer properties” (J Med Chem, 2011)

Legend:
[1] = biological target: T1, cGMP-specific 3',5'-cyclic phosphodiesterase (Homo sapiens, UniProt O76074); assay: Inhibition of human recombinant PDE5 at 10 uM after 30 mins by fluorescence polarization assay
[2] = test system: MDA-MB-231; assay: Growth inhibition of human MDA-MB-231 cells at 10 uM after 72 hrs by luminescence assay; assay type: functional; conditions: MDA-MB-231, 72 h
[3] = biological target: T1, cGMP-specific 3',5'-cyclic phosphodiesterase; assay: Inhibition of human recombinant PDE5 after 30 mins by fluorescence polarization assay
Method in brief: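 Recombinant human PDE5A at 12.5 units/mL was preincubated 30 min with compound or vehicle. Then 50 nM TAMRA-cGMP was added and the mix incubated 1.5 h at 30 °C. IMAP binding reagent was added for 30 min at 30 °C and fluorescence polarization read. IC50 came from a 10-concentration series in quadruplicate, fitted to a four-parameter logistic.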

Row | inhibition [1] | IC50 [3] | Compound | inhibition at 10 µM [2]
1 | 21% | – | CC(C)(C)N1CC(=O)N2[C@@H](c3c(Cl)cccc3Cl)c3[nH]c4ccccc4c3C[C@H]2C1=O | 20%
2 | 20% | – | COC(=O)[C@@H]1Cc2c([nH]c3ccccc23)[C@H](c2ccc(Cl)c(Cl)c2)N1C(=O)CCl | 43%
3 | 85% | 0.85 µM | CCN1C(=O)[C@@H]2Cc3c([nH]c4ccccc34)[C@H](c3ccc(Cl)cc3Cl)N2C1=O | 29%
4 | 85% | 1.27 µM | CC(C)(C)N1CC(=O)N2[C@H](c3ccc(Cl)c(Cl)c3)c3[nH]c4ccccc4c3C[C@H]2C1=O | 50%
5 | 30% | – | COC(=O)[C@H]1Cc2c([nH]c3ccccc23)[C@H](c2ccc(Cl)c(Cl)c2)N1C(=O)CCl | 50%
6 | 35% | – | CC(C)(C)N1CC(=O)N2[C@@H](c3ccc(Cl)c(Cl)c3)c3[nH]c4ccccc4c3C[C@H]2C1=O | 58%
7 | 95% | 0.01 µM | CCN1CC(=O)N2[C@H](c3ccc(Cl)cc3Cl)c3[nH]c4ccccc4c3C[C@H]2C1=O | 20%
8 | 90% | 0.3 µM | CCN1C(=O)[C@@H]2Cc3c([nH]c4ccccc34)[C@@H](c3ccc(Cl)c(Cl)c3)N2C1=O | 18%
9 | – | 2.86 µM | CCN1C(=O)[C@H]2Cc3c([nH]c4ccccc34)[C@H](c3ccc(Cl)c(Cl)c3)N2C1=O | –
10 | 40% | – | CCN1CC(=O)N2[C@H](c3c(Cl)cccc3Cl)c3[nH]c4ccccc4c3C[C@@H]2C1=O | 31%
11 | 40% | – | COC(=O)[C@H]1Cc2c([nH]c3ccccc23)[C@@H](c2ccc(Cl)c(Cl)c2)N1C(=O)CCl | –
12 | 37% | – | CCN1C(=O)[C@@H]2Cc3c([nH]c4ccccc34)[C@H](c3c(Cl)cccc3Cl)N2C1=O | 52%
13 | 99% | 0.38 µM | COC(=O)[C@@H]1Cc2c([nH]c3ccccc23)[C@H](c2ccc(Cl)cc2Cl)N1C(=O)CCl | 55%
14 | 65% | 6.38 µM | CC(C)(C)N1C(=O)[C@H]2Cc3c([nH]c4ccccc34)[C@H](c3ccc(Cl)c(Cl)c3)N2C1=O | 58%
15 | 78% | 1.61 µM | COC(=O)[C@H]1Cc2c([nH]c3ccccc23)[C@@H](c2ccc(Cl)c(Cl)c2)N1 | 43%
16 | 21% | – | CC(C)(C)N1CC(=O)N2[C@H](c3c(Cl)cccc3Cl)c3[nH]c4ccccc4c3C[C@@H]2C1=O | 16%
17 | 90% | 0.09 µM | CCN1C(=O)[C@H]2Cc3c([nH]c4ccccc34)[C@H](c3ccc(Cl)cc3Cl)N2C1=O | 54%
18 | 89% | 0.29 µM | CCCCN1CC(=O)N2[C@H](c3ccc(Cl)cc3Cl)c3[nH]c4ccccc4c3C[C@H]2C1=O | 42%
19 | 27% | – | COC(=O)[C@H]1Cc2c([nH]c3ccccc23)[C@@H](c2c(Cl)cccc2Cl)N1C(=O)CCl | 15%
20 | 94% | 0.19 µM | CC(C)(C)N1CC(=O)N2[C@H](c3ccc(Cl)cc3Cl)c3[nH]c4ccccc4c3C[C@@H]2C1=O | 15%
21 | 80% | 1.34 µM | CCN1CC(=O)N2[C@H](c3ccc(Cl)c(Cl)c3)c3[nH]c4ccccc4c3C[C@@H]2C1=O | 30%
22 | 45% | – | CCN1CC(=O)N2[C@@H](c3ccc(Cl)c(Cl)c3)c3[nH]c4ccccc4c3C[C@@H]2C1=O | 44%

Row | inhibition [1] | IC50 [3] | Compound | inhibition at 10 µM [2]
23 | 82% | 0.57 µM | COC(=O)[C@@H]1Cc2c([nH]c3ccccc23)[C@@H](c2ccc(Cl)cc2Cl)N1 | 28%
24 | 88% | 0.012 µM | CC(C)(C)N1C(=O)[C@@H]2Cc3c([nH]c4ccccc34)[C@@H](c3ccc(Cl)c(Cl)c3)N2C1=O | 60%
25 | 67% | 3.3 µM | CCN1CC(=O)N2[C@@H](c3ccc(Cl)c(Cl)c3)c3[nH]c4ccccc4c3C[C@H]2C1=O | 35%
26 | 75% | 4.14 µM | CC(C)(C)N1C(=O)[C@@H]2Cc3c([nH]c4ccccc34)[C@H](c3ccc(Cl)cc3Cl)N2C1=O | 22%
27 | 95% | 0.05 µM | CN1CC(=O)N2[C@H](c3ccc(Cl)cc3Cl)c3[nH]c4ccccc4c3C[C@@H]2C1=O | 10%
28 | 65% | 7.2 µM | COC(=O)[C@H]1Cc2c([nH]c3ccccc23)[C@@H](c2ccc(Cl)cc2Cl)N1 | 29%
29 | 95% | 0.15 µM | CCN1C(=O)[C@H]2Cc3c([nH]c4ccccc34)[C@@H](c3ccc(Cl)c(Cl)c3)N2C1=O | 50%
30 | 24% | – | COC(=O)[C@@H]1Cc2c([nH]c3ccccc23)[C@@H](c2ccc(Cl)c(Cl)c2)N1 | 48%
31 | 52% | – | CC(C)(C)N1C(=O)[C@H]2Cc3c([nH]c4ccccc34)[C@@H](c3c(Cl)cccc3Cl)N2C1=O | 38%
32 | 25% | – | COC(=O)[C@H]1Cc2c([nH]c3ccccc23)[C@@H](c2c(Cl)cccc2Cl)N1 | –
33 | 28% | – | CCN1CC(=O)N2[C@@H](c3c(Cl)cccc3Cl)c3[nH]c4ccccc4c3C[C@H]2C1=O | 24%
34 | 95% | 0.05 µM | CN1CC(=O)N2[C@H](c3ccc(Cl)cc3Cl)c3[nH]c4ccccc4c3C[C@H]2C1=O | 23%
35 | 85% | 0.99 µM | CCN1CC(=O)N2[C@@H](c3ccc(Cl)cc3Cl)c3[nH]c4ccccc4c3C[C@H]2C1=O | 52%
36 | 35% | – | CC(C)(C)N1CC(=O)N2[C@H](c3ccc(Cl)c(Cl)c3)c3[nH]c4ccccc4c3C[C@@H]2C1=O | 36%
37 | 25% | – | CC(C)(C)N1C(=O)[C@@H]2Cc3c([nH]c4ccccc34)[C@H](c3c(Cl)cccc3Cl)N2C1=O | 15%
38 | 95% | 0.27 µM | CCCCN1CC(=O)N2[C@H](c3ccc(Cl)cc3Cl)c3[nH]c4ccccc4c3C[C@@H]2C1=O | 45%
39 | 55% | – | COC(=O)[C@@H]1Cc2c([nH]c3ccccc23)[C@H](c2ccc(Cl)cc2Cl)N1 | 50%
40 | 18% | – | CCN1C(=O)[C@H]2Cc3c([nH]c4ccccc34)[C@@H](c3c(Cl)cccc3Cl)N2C1=O | 55%
41 | 30% | – | CC(C)(C)N1CC(=O)N2[C@@H](c3ccc(Cl)c(Cl)c3)c3[nH]c4ccccc4c3C[C@@H]2C1=O | 40%
42 | – | 0.26 µM | CC(C)(C)N1CC(=O)N2[C@H](c3ccc(Cl)cc3Cl)c3[nH]c4ccccc4c3C[C@H]2C1=O | 30%
43 | 40% | – | COC(=O)[C@@H]1Cc2c([nH]c3ccccc23)[C@@H](c2ccc(Cl)c(Cl)c2)N1C(=O)CCl | 55%
44 | 15% | – | COC(=O)[C@@H]1Cc2c([nH]c3ccccc23)[C@H](c2c(Cl)cccc2Cl)N1 | 52%
